Published values from different studies.
Compare with care: the assays were run in different laboratories.
Target: Serine/threonine-protein kinase 10 (STK10, Homo sapiens, UniProt O94804)

C=CC(=O)N1CCC([C@@H]2CCNc3c(C(N)=O)c(-c4ccc(Oc5ccccc5)cc4)nn32)CC1  inhibition (enzyme activity; inhibitor; 1 µM): 0%
Cc1ccc(NC(=O)c2ccnc(C(F)(F)F)c2)cc1-c1cc(OCCO)nc(N2CCOCC2)c1  remaining binding (binding; competition with immobilised ligand; 1 µM): 21%
C#Cc1cc(-c2cc(Nc3nc(N[C@@H](C)c4ccc(F)cn4)ncc3Cl)n[nH]2)ccc1C=O  inhibition (enzyme activity; inhibitor; 0.2 µM): 36.5%
COc1ccc2oc(-c3ccc4nc(N)oc4c3)c/c(=N\c3ccccc3NC(=O)CCN)c2c1  remaining binding (binding; 1 µM): 100%
CN1CCN(C(=O)c2ccc(NC(=O)Nc3ccc(N(C)c4ccnc(Nc5ccc(CS(C)(=O)=O)cc5)n4)cc3)cc2)CC1  remaining binding (binding; competition with immobilised ligand; 1 µM): 0.4%
C1=C/COCc2cc(ccc2OCCN2CCCC2)Nc2nccc(n2)-c2cccc(c2)COC/1  remaining signal (cell-free assay; 0.1 µM): 89%
CCCCC(=O)Nc1ccc(-c2ccc3ncn(CCC)c(=O)c3c2)cn1  remaining binding (binding; competition with immobilised ligand; 0.5 µM): 99%
C=CC(=O)N1CCC[C@@H](n2nc(-c3ccc(Oc4ccccc4)cc3)c3c(N)ncnc32)C1  inhibition (enzyme activity; inhibitor; 1 µM): 46%
